The values that follow come from paper PMC5126733 (Journal of medicinal chemistry, 2015).

A value given as a limit tells only on which side of the number the result lay.

Series [1] deals with T1, recombinant human ER-α (Homo sapiens, UniProt P03372).
T1 sequence (P03372 1-595): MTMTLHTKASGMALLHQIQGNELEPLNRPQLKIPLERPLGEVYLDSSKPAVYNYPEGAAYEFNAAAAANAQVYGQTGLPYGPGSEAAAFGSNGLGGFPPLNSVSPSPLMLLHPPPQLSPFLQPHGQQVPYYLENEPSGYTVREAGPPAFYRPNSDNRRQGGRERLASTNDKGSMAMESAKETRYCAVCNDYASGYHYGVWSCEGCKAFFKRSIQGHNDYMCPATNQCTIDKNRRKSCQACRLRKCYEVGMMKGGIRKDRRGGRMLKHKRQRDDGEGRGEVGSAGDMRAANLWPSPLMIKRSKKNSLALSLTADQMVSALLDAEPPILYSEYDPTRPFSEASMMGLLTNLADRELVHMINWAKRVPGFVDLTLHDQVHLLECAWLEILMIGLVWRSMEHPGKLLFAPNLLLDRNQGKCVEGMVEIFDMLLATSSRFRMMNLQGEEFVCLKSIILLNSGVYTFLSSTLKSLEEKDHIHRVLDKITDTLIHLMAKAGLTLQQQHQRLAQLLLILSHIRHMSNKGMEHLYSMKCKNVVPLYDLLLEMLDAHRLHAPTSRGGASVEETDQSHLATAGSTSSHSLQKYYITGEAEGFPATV
Particulars: at 100 μM compound; compound 7; cited from earlier work.

The subject of series [2] is ER in MCF-7-2a cells. Particulars: cited from earlier work.
The target in series [3] is T2, recombinant human aromatase (CYP19) (Homo sapiens, UniProt P11511).
T2 sequence (P11511 1-503): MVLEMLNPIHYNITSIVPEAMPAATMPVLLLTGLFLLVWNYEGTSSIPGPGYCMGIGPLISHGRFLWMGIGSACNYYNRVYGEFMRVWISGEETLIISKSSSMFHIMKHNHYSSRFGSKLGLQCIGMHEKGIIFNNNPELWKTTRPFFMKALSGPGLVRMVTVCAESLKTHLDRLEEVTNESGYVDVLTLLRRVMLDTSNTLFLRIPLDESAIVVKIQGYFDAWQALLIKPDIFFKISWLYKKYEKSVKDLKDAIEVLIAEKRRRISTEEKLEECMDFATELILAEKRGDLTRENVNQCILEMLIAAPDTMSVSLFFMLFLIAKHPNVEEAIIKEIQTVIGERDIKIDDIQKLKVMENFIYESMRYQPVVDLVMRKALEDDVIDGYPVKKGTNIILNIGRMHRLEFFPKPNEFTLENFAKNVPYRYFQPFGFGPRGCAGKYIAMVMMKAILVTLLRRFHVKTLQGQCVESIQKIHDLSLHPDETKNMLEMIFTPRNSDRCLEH
The series is described as follows: Inhibition of recombinant human aromatase. Type of series: biochemical. Particulars: ratio of aromatase IC50 values vs compound 7.

Series [4] deals with progesterone receptor (PGR) mRNA expression in MCF-7 human breast cancer cells. Briefly: Antagonism of β-estradiol. Type of series: cell-based. Particulars: MCF-7 cells, 1 μM compound, 10 nM E2, 24 h. In short, it runs like this:
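MCF-7 cells were grown in MEM with 10% FBS at 37 °C in 5% CO2, then preconditioned 72 h in charcoal-stripped FBS. They were treated 24 h with 1 μM test compound, vehicle (0.1% methanol) or a positive-control antiestrogen, all with 10 nM E2. PGR mRNA was measured by TaqMan RT-qPCR (40 cycles), normalized to GAPDH by 2−ΔΔCt, and expressed as % of E2-stimulated expression.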

Series [5] relates to postmenopausal women with breast cancer. Particulars: five-year ATAC trial, anastrozole alone compared to tamoxifen alone; cited from earlier work.
The conditions of series [6]: combination arm (with tamoxifen) of the ATAC trial; cited from earlier work.

In the case of `CCC(=C(c1ccc(O)cc1)c1ccc(O)cc1)c1ccccc1` [Compound 7], the ER-α percent competition in series [1] is given as 80% competition. Also, the ER antagonist/agonist character entry in series [2] was “good ER antagonist without significant agonistic side effects”.

For the molecule `Oc1ccc(C(=C(Cn2ccnc2)c2ccccc2)c2ccc(O)cc2)cc1` [Compound 12, 4,4'-(3-(1H-Imidazol-1-yl)-2-phenylprop-1-ene-1,1-diyl)diphenol], in series [3], the “fold improvement in aromatase inhibitory activity compared with 7” value is on record as > 5000 fold. In addition, the “PGR mRNA expression level in the presence of 10 nM E2 (E2 alone = 100%)” value (“PGR mRNA expression level … (E2 alone = 100%)” below) in series [4] is 26-31%.

For `Oc1ccc(C(Cn2ccnc2)=C(c2ccc(O)cc2)c2ccc(O)cc2)cc1` [Compound 18a, 4,4',4”-(3-(1H-Imidazol-1-yl)prop-1-ene-1,1,2-triyl)triphenol], the “PGR mRNA expression level … (E2 alone = 100%)” value in series [4] is reported as 26-31%.

For `Oc1ccc(C(=C(Cn2ccnc2)c2ccc(O)c(F)c2)c2ccc(O)cc2)cc1` [Compound 18b, 4,4'-(2-(3-Fluoro-4-hydroxyphenyl)-3-(1H-imidazol-1-yl)prop-1-ene-1,1-diyl)diphenol], the “PGR mRNA expression level … (E2 alone = 100%)” value in series [4] is listed as 26-31%.

Regarding `Nc1ccc(C(Cn2ccnc2)=C(c2ccc(O)cc2)c2ccc(O)cc2)cc1` [Compound 26, 4,4'-(2-(4-Aminophenyl)-3-(1H-imidazol-1-yl)prop-1-ene-1,1-diyl)diphenol], in series [4], the “PGR mRNA expression level … (E2 alone = 100%)” value is on record as 26-31%.

For the molecule `CC(C)(C#N)c1cc(Cn2cncn2)cc(C(C)(C)C#N)c1` [anastrozole], in series [5], the “improvement of disease-free survival” value is given as 13%, the “reduction in occurrence of contralateral breast cancer” value was 42%, the “reduction in risk of distant metastasis” value was 14% and the “reduction in the time-to-recurrence” value is given as 21%. Moreover, the “lowering of serum concentration of anastrozole in the combination arm” value in series [6] is reported as 27%.

Take Endoxifen: the “PGR mRNA expression level … (E2 alone = 100%)” value in series [4] is listed as 10%.
